Laboratory results from ChEMBL document CHEMBL3526035, “Role of the intestinal peptide transporter PEPT1 in oseltamivir absorption: in vitro and in vivo studies” (Drug Metab Dispos, 2012).

What was measured:
[1] = Cmax in adult fasted Sprague-Dawley rat at 30 mg/kg, po administered as solution in bovine milk by HPLC-tandem mass spectrometry; assay type: ADME, organism-based; design: dose 30 mg/kg, route oral; conditions: in vivo
Procedure, shortened: (§1)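 Adult cannulated Sprague-Dawley rats, fasted (from 6 h predose) or fed, dosed orally at 30 mg/kg (10 ml/kg), 3 per group. Serial jugular plasma with dichlorvos stabilisation, measured by LC-MS/MS. Cmax read graphically from the concentration-time profile.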

[2] = Drug uptake in CHOK1 cells at 5 to 100 uM after 10 mins by HPLC coupled with radiodetection analysis; assay type: ADME, cell-based, Cricetulus griseus; conditions: chinese hamster, cho-k1, 10 min
[3] = Renal clearance in healthy human at 150 mg, po administered as single dose by HPLC-tandem mass spectrometry under fed conditions; assay type: ADME, organism-based, Kidney; conditions: in vivo
Procedure, shortened: (§2)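 Open-label crossover food-effect study in 18 healthy volunteers (9 male, 9 female, mean age 26). Each received a single 150 mg oral dose of the marketed formulation, once fasting from midnight and once after a high-fat, high-calorie breakfast, separated by a 7–10 day washout. Plasma and urine were collected over 0–72 h and assayed by HPLC-MS/MS for oseltamivir and carboxylate.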

[4] = AUC(0 to 6 hrs) in adult fasted Sprague-Dawley rat at 30 mg/kg, po administered as water solution by HPLC-tandem mass spectrometry; assay type: ADME, organism-based; design: time < 6 hr, dose 30 mg/kg, route oral; conditions: plasma
Procedure, shortened: (§3)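 Adult male Sprague-Dawley rats (243-283 g), jugular-cannulated, fasted from 6 h before dosing through the 6-h study. Given 30 mg/kg orally (free base) at 10 ml/kg, n=3/group. Blood sampled at 0.25-6 h into K2EDTA with dichlorvos esterase inhibitor. Plasma assayed by LC-MS/MS (0.1-500 μg/l). Noncompartmental analysis: linear-trapezoid AUC; infinity extrapolation via log-linear terminal λz.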

[5] = AUC(0 to infinity) in adult fed Sprague-Dawley rat at 30 mg/kg, po administered as water solution by HPLC-tandem mass spectrometry; assay type: ADME, organism-based; design: time infinity, dose 30 mg/kg, route oral; conditions: plasma
Procedure, shortened: (§4)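 Sprague-Dawley males, 7-8 weeks, 243-283 g, jugular-cannulated, 3 days' recovery; fed (chow ad libitum). Single oral dose of 30 mg/kg (free base) at 10 ml/kg; 3 rats/group. Jugular blood taken at 0.25-24 h into K2EDTA with dichlorvos, kept on ice. Plasma analysed by validated LC-MS/MS (0.1-500 μg/l). Noncompartmental analysis; AUC by linear trapezoid, AUC0-∞ extrapolated using λz.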

[6] = Drug uptake in CHOK1 cells expressing human PEPT1 incubated for 30s to 15 mins by HPLC coupled with radiodetection analysis; assay type: ADME, cell-based, Cricetulus griseus; conditions: chinese hamster, cho-k1, 0.25 h
Procedure, shortened: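 Accumulation of [14C]oseltamivir or its carboxylate in CHO-PEPT1 versus CHO-K1 cells. Conditions varied: KH buffer (with MES) or Hanks' balanced salt solution, pH 5 or 6 readjusted after substrate addition, 30 s to 15 min at 37°C. Uptake was quenched with ice-cold PBS-BSA, followed by Triton X-100 lysis, scintillation counting, and BCA protein normalization. HPLC-radiodetection checked ester stability.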

[7] = Tmax in juvenile breast-fed Sprague-Dawley rat at 30 mg/kg, po administered as water solution by HPLC-tandem mass spectrometry; assay type: ADME, organism-based; design: dose 30 mg/kg, route oral; conditions: in vivo
Procedure, shortened: (§5)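 Seven-day-old Sprague-Dawley pups, males and females, 15 per group, were gavaged with 30 mg/kg (10 ml/kg). Breast-fed pups stayed with their dams; fasted pups were removed from 8 h predose through 5 h. Cardiac blood was drawn under isoflurane at 0.25, 0.5, 1, 2 and 5 h (composite, n=3/time point), with dichlorvos added. Plasma was analyzed by HPLC-MS/MS and Tmax read graphically.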

[8] = AUC(0 to infinity) in healthy human at 150 mg, po administered as single dose by HPLC-tandem mass spectrometry under fed conditions; assay type: ADME, organism-based; design: dose 150 mg, time infinity, route oral; conditions: plasma
Procedure, shortened: (§6)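 Open-label crossover in 18 healthy volunteers (9 male, 9 female, mean age 26). Each received marketed oseltamivir 150 mg orally, once fasted from midnight and once after a high-fat, high-calorie breakfast, with a 7-10 day washout. Plasma and urine collected over 0-72 h and analysed by HPLC-MS/MS. AUC and Cmax compared after log transformation.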

[9] = Cmax in adult fed Sprague-Dawley rat at 30 mg/kg, po administered as 125 mM aqueous Gly-Sar solution by HPLC-tandem mass spectrometry; assay type: ADME, organism-based; design: dose 30 mg/kg, route oral; conditions: in vivo; procedure, shortened: as §1
[10] = Tmax in juvenile fasted Sprague-Dawley rat at 30 mg/kg, po administered as 125 mM aqueous Gly-Sar solution by HPLC-tandem mass spectrometry; assay type: ADME, organism-based; design: dose 30 mg/kg, route oral; conditions: in vivo; procedure, shortened: as §5
[11] = Apparent oral clearance in healthy human at 150 mg, po administered as single dose by HPLC-tandem mass spectrometry under fed conditions; assay type: ADME, organism-based; conditions: in vivo; procedure, shortened: as §6
[12] = Apparent oral clearance in healthy human at 150 mg, po administered as single dose by HPLC-tandem mass spectrometry under fasting conditions; assay type: ADME, organism-based; conditions: in vivo; procedure, shortened: as §6
[13] = Tmax in juvenile fasted Sprague-Dawley rat at 30 mg/kg, po administered as solution in bovine milk by HPLC-tandem mass spectrometry; assay type: ADME, organism-based; design: dose 30 mg/kg, route oral; conditions: in vivo; procedure, shortened: as §5
[14] = AUC(0 to infinity) in adult fasted Sprague-Dawley rat at 30 mg/kg, po administered as water solution by HPLC-tandem mass spectrometry; assay type: ADME, organism-based; design: time infinity, dose 30 mg/kg, route oral; conditions: plasma; procedure, shortened: as §3
[15] = Cmax in juvenile fasted Sprague-Dawley rat at 30 mg/kg, po administered as 125 mM aqueous Gly-Sar solution by HPLC-tandem mass spectrometry; assay type: ADME, organism-based; design: dose 30 mg/kg, route oral; conditions: in vivo
Procedure, shortened: (§7)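 7-day-old Sprague-Dawley pups (9.7-18.9 g, both sexes), 15 per group. Given 30 mg/kg by oral gavage (10 ml/kg); breast-fed pups stayed with dams, fasted pups were removed 8 h before dosing. Blood taken by cardiac puncture under isoflurane at 0.25, 0.5, 1, 2 and 5 h, n=3 per time point (composite design). Dichlorvos-treated plasma assayed by LC-MS/MS; AUC0-5h by noncompartmental analysis.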

[16] = Tmax in adult fed Sprague-Dawley rat at 30 mg/kg, po administered as 125 mM aqueous Gly-Sar solution by HPLC-tandem mass spectrometry; assay type: ADME, organism-based; design: dose 30 mg/kg, route oral; conditions: in vivo
Procedure, shortened: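 Cannulated adult male Sprague-Dawley rats with chow ad libitum, 3 per vehicle, were given oral 30 mg/kg (10 ml/kg). Plasma analysis was by HPLC-MS/MS, with Tmax taken graphically from concentration-time profiles.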

[17] = AUC(0 to 24 hrs) in healthy human at 150 mg, po administered as single dose by HPLC-tandem mass spectrometry under fed conditions; assay type: ADME, organism-based; design: time < 24 hr, dose 150 mg, route oral; conditions: plasma; procedure, shortened: as §6
[18] = AUC(0 to 6 hrs) in adult fed Sprague-Dawley rat at 30 mg/kg, po administered as water solution by HPLC-tandem mass spectrometry; assay type: ADME, organism-based; design: time < 6 hr, dose 30 mg/kg, route oral; conditions: plasma; procedure, shortened: as §4
[19] = AUC(0 to 5 hrs) in juvenile fasted Sprague-Dawley rat at 30 mg/kg, po administered as 125 mM aqueous Gly-Sar solution by HPLC-tandem mass spectrometry; assay type: ADME, organism-based; design: time < 5 hr, dose 30 mg/kg, route oral; conditions: plasma; procedure, shortened: as §7
[20] = Cmax in juvenile breast-fed Sprague-Dawley rat at 30 mg/kg, po administered as water solution by HPLC-tandem mass spectrometry; assay type: ADME, organism-based; design: dose 30 mg/kg, route oral; conditions: in vivo; procedure, shortened: as §7
[21] = AUC(0 to infinity) in healthy human at 150 mg, po administered as single dose by HPLC-tandem mass spectrometry under fasting conditions; assay type: ADME, organism-based; design: dose 150 mg, route oral, time infinity; conditions: plasma; procedure, shortened: as §6
[22] = Cmax in adult fasted Sprague-Dawley rat at 30 mg/kg, po administered as 125 mM aqueous Gly-Sar solution by HPLC-tandem mass spectrometry; assay type: ADME, organism-based; design: dose 30 mg/kg, route oral; conditions: in vivo; procedure, shortened: as §1
[23] = Tmax in healthy human at 150 mg, po administered as single dose by HPLC-tandem mass spectrometry under fasting conditions; assay type: ADME, organism-based; conditions: in vivo; procedure, shortened: as §2

Cmax [1] [µg/mL]	Drug uptake [2]	CL renal [3] [mL/min]	AUC(0-t) at 6 h [4] [µg·h/mL]	AUC(0-inf) [5] [µg·h/mL]	Drug uptake [6]	Tmax [7] [h]	AUC(0-inf) [8] [µg·h/mL]	Cmax [9] [µg/mL]	Tmax [10] [h]	CL/F [11] [mL/min]	CL/F [12] [mL/min]	Tmax [13] [h]	AUC(0-inf) [14] [µg·h/mL]	Cmax [15] [µg/mL]	Tmax [16] [h]	AUC(0-t) at 24 h [17] [µg·h/mL]	AUC(0-t) at 6 h [18] [µg·h/mL]	AUC(0-t) at 5 h [19] [µg·h/mL]	Cmax [20] [µg/mL]	SMILES	other results
1.63	Active	218	5.91	5.29	Active	5	6.07	0.693	2	385	371	5	6.14	2.71	1.42	5.06	3.54	10.9	1.5	CCC(CC)O[C@@H]1C=C(C(=O)O)C[C@H](N)[C@H]1NC(C)=O [OSELTAMIVIR CARBOXYLATE]	AUC(0-inf) [21]: 6.22 µg·h/mL; Cmax [22]: 2.56 µg/mL; Tmax [23]: 4.37 h
1.63	Active	385	2.68	2.51	Active	1	0.287	0.926	0.5	9540	13000	1	2.71	10.4	0.66	0.28	2.2	27.1	6.14	CCOC(=O)C1=C[C@@H](OC(CC)CC)[C@H](NC(C)=O)[C@@H](N)C1 [OSELTAMIVIR]	AUC(0-inf) [21]: 0.244 µg·h/mL; Cmax [22]: 2.07 µg/mL; Tmax [23]: 0.806 h
